# Article PMC3204214 (Proteins, 2011)
# pKd: −log10 of the molar value. “Also recorded” adds a separate entry of the source.
# What was measured:
# [1] = target: melittin (Apis mellifera) (UniProt P01501); conditions: cited from earlier work
# [2] = target: Chlamydomonas reinhardtii centrin (Chlamydomonas reinhardtii) (UniProt P05434); assay: ITC
# [3] = holo-Crcen; ref [11]; cited from earlier work
# [4] = ref [12]; cited from earlier work
# [5] = target: T1, Crcen (Chlamydomonas reinhardtii centrin) (Chlamydomonas reinhardtii, UniProt P05434); assay: Isothermal titration calorimetry of Crcen-MLT interaction; assay type: binding; conditions: ITC, pH 7.4, 25 °C
# T1 sequence (P05434 2-169): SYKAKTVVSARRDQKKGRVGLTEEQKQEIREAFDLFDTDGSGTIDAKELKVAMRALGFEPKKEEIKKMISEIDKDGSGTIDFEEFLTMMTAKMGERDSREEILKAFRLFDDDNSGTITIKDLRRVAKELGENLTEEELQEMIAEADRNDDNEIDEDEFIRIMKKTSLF
# Method in brief: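 Unlabeled recombinant centrin was expressed in E. coli, purified, and quantified by ε280 = 1,490 M⁻¹ cm⁻¹. The acetylated, amidated test peptide was dialysed against 0.1 N HCl to remove TFA, then against buffer. 120 μM peptide was injected sequentially into 10 μM centrin in 50 mM Hepes, 150 mM NaCl, 4 mM CaCl₂, 4 mM MgCl₂, pH 7.4, 25 °C. Data were fitted to a one-site binding model.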
# calmodulin (CaM) = conditions: literature statement; cited from earlier work
# CaM (calmodulin) = conditions: cited from earlier work
# tumor = conditions: ref [23],[24]; cited from earlier work
# [6] = target: T1, Crcen (Chlamydomonas reinhardtii centrin); assay: X-ray crystal structure of Crcen-MLT complex; assay type: binding; conditions: PDB 3QRX, 2.30 Å, 4 Ca^2+ ions, Crcen-MLT 1:1.5 molar ratio
# human centrin 2 (Hscen2) = conditions: 30 °C, pH 6.5; compared to Crcen-MLT and CaM-MLT; ref [16]; cited from earlier work
# [7] = FT-IR / 2D IR correlation spectroscopy, thermal dependence; assay type: physicochemical; conditions: ^13C-Crcen-MLT complex
# human centrin 3 = conditions: compared to Hscen2-MLT (Kd 62.5 nM); ref [16],[25]; cited from earlier work
# Sequence of Chlamydomonas reinhardtii centrin (Chlamydomonas reinhardtii) (P05434 whole entry): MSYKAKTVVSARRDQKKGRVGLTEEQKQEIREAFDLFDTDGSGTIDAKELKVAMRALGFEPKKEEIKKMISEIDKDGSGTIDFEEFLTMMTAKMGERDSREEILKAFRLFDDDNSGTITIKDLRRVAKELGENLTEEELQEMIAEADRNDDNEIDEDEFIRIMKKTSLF
# Sequence of Melittin (Ac-…-NH2) (peptide) (P01501 44-69): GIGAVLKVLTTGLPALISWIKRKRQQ
# Sequence of human centrin 2 (P41208 2-172): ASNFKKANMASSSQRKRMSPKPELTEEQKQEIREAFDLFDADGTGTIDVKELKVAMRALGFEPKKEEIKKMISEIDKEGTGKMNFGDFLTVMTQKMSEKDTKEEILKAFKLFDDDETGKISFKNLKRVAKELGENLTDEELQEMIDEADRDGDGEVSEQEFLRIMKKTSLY
# Sequence of melittin (Apis mellifera) (P01501 44-70): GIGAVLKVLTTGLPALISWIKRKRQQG
compound,measurement,setting,value
human centrin 2 (from UniProt P41208),pKd,[1],7.20
Melittin (Ac-…-NH2) (peptide),pKd,[2],8.13
same,dH,[2],-2.73 kcal/mol
same,stoichiometry N,[2],1.38
"Crcen: Chlamydomonas reinhardtii centrin (Swiss Protein Database accession number P05434), EF-hand calcium binding protein",Tm (transition temperature),[3],112.1 °C
same,"shift of amide I’ peak maximum with temperature, unlabeled Crcen",[4],2.5 cm⁻¹
CC[C@H](C)[C@H](NC(=O)CNC(C)=O)C(=O)NCC(=O)N[C@@H](C)C(=O)N[C@H](C(=O)N[C@@H](CC(C)C)C(=O)N[C@@H](CCCCN)C(=O)N[C@H](C(=O)N[C@@H](CC(C)C)C(=O)N[C@H](C(=O)N[C@H](C(=O)NCC(=O)N[C@@H](CC(C)C)C(=O)N1CCC[C@H]1C(=O)N[C@@H](C)C(=O)N[C@@H](CC(C)C)C(=O)N[C@H](C(=O)N[C@@H](CO)C(=O)N[C@@H](Cc1c[nH]c2ccccc12)C(=O)N[C@H](C(=O)N[C@@H](CCCCN)C(=O)N[C@@H](CCCNC(=N)N)C(=O)N[C@@H](CCCCN)C(=O)N[C@@H](CCCNC(=N)N)C(=O)N[C@@H](CCC(N)=O)C(=O)N[C@@H](CCC(N)=O)C(N)=O)[C@@H](C)CC)[C@@H](C)CC)[C@@H](C)O)[C@@H](C)O)C(C)C)C(C)C [MLT],thermodynamic driving force of complex formation,[5],driven by entropy; also recorded: driven entropically
same,ΔG,[5],-11.1 kcal/mol
same,ΔS,[5],28.0 cal/mol∙K
same,n (binding stoichiometry),[5]; one-site binding model,1.38 ± 0.01
same,ΔHb,[5]; exothermic,-2.73 ± 0.07 kcal/mol
same,inhibition of calmodulin (CaM) activity,calmodulin (CaM),potent inhibitor
same,"thermodynamic driving force of complex formation, CaM","CaM (calmodulin); BtCaM, 25 °C, pH 7.0, ref [14]",driven by entropy
same,"dissociation constant (Kd), holo-CaM","CaM (calmodulin); holo-CaM-MLT, 1:1 molar ratio, ref [14],[15],[17]",low nanomolar range
same,pKd,"CaM (calmodulin); read-out: Kd, apo-CaM, ref [17],[18]",~5.00
same,cytotoxicity,tumor,cytotoxicity
same,effect on tumor growth,tumor,inhibitory effect on tumor growth
same,binding site in crystal structure,[6],interacts with the C-terminal domain of Crcen; also recorded: limits its interaction to the C-terminal domain of centrin
same,"enthalpy change, Hscen2-MLT",human centrin 2 (Hscen2),much more favorable for binding
same,conformational change of MLT in the complex,[7],increased helicity
same,"affinity, human centrin 3-MLT, fold higher than Hscen2-MLT",human centrin 3,2–3 fold
